In the library only some 2.3% were active in any assay of this set; here they are far more common.
SUMO1 PPI mod: modulators of SUMO1 protein-protein interactions, primary screen, biochemical, uHTS | Small ubiquitin-related modifier 1 (Homo sapiens), P63165 | SUMO1 binding to a labelled peptide, TR-FRET, 1 h | inhibition, % at 20 µM | hit rate 0.33% among 360,000 | AID 602429, 2012; in the data active = inhibition above about 37%
Target sequence (P63165 whole entry, looked up): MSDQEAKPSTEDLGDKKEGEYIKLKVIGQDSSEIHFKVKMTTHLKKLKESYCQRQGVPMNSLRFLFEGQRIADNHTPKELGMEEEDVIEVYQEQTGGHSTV
LMPTP inh: LMPTP phosphatase inhibitors, primary screen, biochemical, fluorescence intensity, uHTS; recombinant LMPTP-A, OMFP fluorogenic substrate; inhibition, % at 20 µM; AID 651560, 2012; hit rate 0.22% among 360,000;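 active = compounds that cut the enzyme signal by at least half of the control window in the single-dose screen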;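 also: plate controls were DMSO wells with enzyme plus substrate for no effect and substrate without enzyme for full effect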
Target sequence (P24666 whole entry, looked up): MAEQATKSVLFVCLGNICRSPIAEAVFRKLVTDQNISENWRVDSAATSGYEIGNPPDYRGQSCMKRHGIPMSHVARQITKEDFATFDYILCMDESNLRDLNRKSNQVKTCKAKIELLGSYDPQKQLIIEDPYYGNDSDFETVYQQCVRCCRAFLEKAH
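Test system – LMPTP-A phosphatase enzyme · Quantity – 0.625 nM LMPTP-A final · Reagent – OMFP substrate, 400 µM final · Dosing – one test concentration per compound, 20 µM, with 3% DMSO overall · Timing – 50 min enzyme reaction at room temperature, protected from light · Detection – fluorescence intensity · Controls – substrate-only low control, DMSO enzyme-plus-substrate high control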
STEP block: STEP phosphatase inhibitors, primary screen, biochemical, fluorescence intensity, uHTS. inhibition, % at 20 µM. AID 588621, 2011. recombinant STEP, OMFP fluorogenic substrate. hit rate 0.25% among 360,000. Tyrosine-protein phosphatase non-receptor type 5 (Homo sapiens), P54829;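 active = inhibition at 20 µM, scaled per plate between control wells, above about 37%, limit read from the data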;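 also: 0% = DMSO with enzyme and substrate and 100% = substrate only without enzyme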
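Material: STEP (striatal-enriched tyrosine phosphatase) enzyme, cell-free; Compound dosing: 20 µM single dose in 1% DMSO; Technique: fluorescence read at 480 nm ex / 540 nm em; Times: reaction 20 min, ambient temperature; Medium: 50 mM Bis-Tris pH 6.0 with 2.5 mM DTT and 0.005% Tween 20; Also added: OMFP at 25 µM.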
Scp-1 inhibitor: Scp-1 phosphatase inhibitors, primary screen, biochemical, colorimetric, uHTS; Recombinant Scp1, phosphopeptide, malachite green phosphate absorbance; inhibition, % at 20 µM; hit rate 0.88% among 340,000;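 active = inhibition above about 50% at 20 µM, limit read from the data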;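 also: plate controls were DMSO wells with enzyme for no effect and wells lacking enzyme for full effect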
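Test system – truncated SCP-1 phosphatase (76-261aa) · Reagent – Phosphorylated 17-residue peptide substrate · Incubation – 45 min room-temperature reaction, 5 min colour, 30 min stabiliser · Detection – colorimetric phosphate reagent with accelerator and stabiliser, absorbance at 630 nm · Measure – % inhibition at 20 µM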
DNMT1 block: human DNMT1 methyltransferase inhibitors, primary screen, biochemical, molecular beacon, fluorescence, HinP1I cleavage, uHTS. hit rate 0.83% among 360,000. inhibition (reported as % activation of signal), % at 10 µM. DNA (cytosine-5)-methyltransferase 1 (Homo sapiens), P26358; in the data active = inhibition above about 50%
Rpn11 block: Rpn11 (PSMD14) deubiquitinase inhibitors, primary screen, biochemical, fluorescence polarization, uHTS | 26S proteasome non-ATPase regulatory subunit 14 (Homo sapiens), O00487 | human 26S proteasome, Ub4-pepOG fluorescence polarization; 20S core pre-blocked with epoxomicin | inhibition, % at 20 µM | hit rate 0.59% among 360,000 | AID 588493, 2011;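 active = inhibition at 20 µM, scaled to each plate's controls, above about 33%, limit read from the data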
Target sequence (O00487 whole entry, looked up): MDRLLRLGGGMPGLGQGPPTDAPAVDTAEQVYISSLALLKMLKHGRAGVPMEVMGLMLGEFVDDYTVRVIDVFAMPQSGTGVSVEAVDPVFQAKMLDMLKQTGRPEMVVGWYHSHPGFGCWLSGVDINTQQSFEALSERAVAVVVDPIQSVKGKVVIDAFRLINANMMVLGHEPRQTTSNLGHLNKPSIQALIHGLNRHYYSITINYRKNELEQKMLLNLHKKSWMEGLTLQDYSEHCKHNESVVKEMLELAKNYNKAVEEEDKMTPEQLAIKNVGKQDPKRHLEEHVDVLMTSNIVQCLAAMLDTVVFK
* = called active by the depositor; nt = no result given.

SMILES | SUMO1 PPI mod | LMPTP inh | STEP block | Scp-1 inhibitor | DNMT1 block | Rpn11 block
CN(C)CCNc1ccc2ncn3c4ccc(O)cc4c(=O)c1c23 | -59 | 63* | -6 | -13 | 86* | -181
COc1ccc(CNc2nc(-c3ccccc3)nc3ccccc23)cc1OC | 3 | 63* | -1 | -6 | -6 | 0
Cc1cc(C)n(-c2nc(N(c3ccccc3)c3ccccc3)nc(-n3nc(C)cc3C)n2)n1 | -7 | 30 | 6 | 16 | -3 | 20
Cc1ccc(C(=O)OCC(=O)c2ccccc2)cc1 | 2 | 0 | 2 | -9 | 2 | 7
O=c1cc(-c2cc3ccccc3o2)c2cc(O)ccc2o1 | -7 | 58* | 12 | 28 | -2 | -3
O=C(COC(=O)C1CCN(S(=O)(=O)c2cccs2)CC1)Nc1ccc(F)cc1F | -5 | 0 | -2 | -6 | -1 | 6
O=C(NC1CCCCC1)C(c1ccc(F)cc1)N(Cc1ccccc1)C(=O)CN1C(=O)c2ccccc2S1(=O)=O (configuration not stated) | -1 | 2 | -1 | 7 | 35 | -4
CCN(CC)Cc1cc(Nc2c3ccccc3nc3c4ccccc4n(C)c23)cc(CN(CC)CC)c1O | -47 | 77* | 3 | -8 | 20 | 3
CC(=O)Nc1cc(O)cc(O)c1 | -3 | -3 | -1 | 3 | 2 | 1
CN(C)NC(=S)NC1CC2CCC1C2 (configuration not stated) | 3 | -1 | 1 | -16 | 0 | -6
CC(C)(C)c1ccc(C2(C)NC(=O)NC2=O)cc1 (configuration not stated) | 4 | 1 | -4 | -7 | -2 | 8
O=C(/C=C/c1ccccc1)OCC(=O)N1CCCC1 | -10 | 0 | -1 | -9 | 5 | -3
O=C(CCN1C(=O)c2ccccc2C1=O)NC(=S)Nc1ccccc1Cl | -6 | 2 | -1 | -3 | -9 | -4
CCCCn1nc(C(=O)NCc2ccccc2CN2CCCC2)c2ccccc2c1=O | -1 | 1 | 0 | -5 | 1 | -2
CC(C)c1onc(C(=O)N2CCN(C(c3ccccc3)c3ccccc3)CC2)c1[N+](=O)[O-] | 43* | -1 | 1 | 21 | 3 | 6
COc1ccc(C(=O)Nc2nc(-c3ccc([N+](=O)[O-])cc3)c(-c3ccc(OC)cc3)s2)cc1 | -5 | 1 | 2 | -19 | 1 | 61*
COc1ccc(/C=N/NC(=O)CCn2cnc(-c3ccccc3)c2-c2ccccc2)cc1 | 0 | 1 | 118* | 1 | -5 | 20
Cc1ccc2c(nc3s/c(=C\c4ccc(-c5ccccc5C(=O)O)o4)c(=O)n32)c1C | 18 | 11 | 34 | 76* | 63* | nt
O=C(c1ccc(C(F)(F)F)cc1)C1CCCN(C(=O)CN2C(=O)CSC2=O)C1 (configuration not stated) | -3 | -1 | -2 | -4 | 0 | -4
COc1ccc(Cl)cc1Nc1nnc(-c2ccncc2)s1 | 96* | 0 | 83* | 90* | 39 | 5
FC(F)(F)c1cccc(Oc2cc(C(F)(F)F)nc(-c3ccccn3)n2)c1 | 54* | 1 | 2 | -10 | 1 | 5
O=C(Nc1ccc(O)c(-c2nc3ccccc3s2)c1)C1=COCCO1 | -117 | 1 | -1 | -11 | -6 | 7
O=C(COc1ccc2c(-c3ccccc3)cc(=O)oc2c1)Nc1ccc(CCO)cc1 | -7 | 66* | 3 | -2 | 27 | 9
O=C(/C=C/c1ccccc1)OCc1cnc(Cl)s1 | 4 | -1 | 0 | 1 | -2 | -3
COc1ccc(/C=C/C(=O)c2c(O)cc(C)oc2=O)c(OC)c1 | 2 | 1 | 2 | -11 | 3 | 45*
SMILES | SUMO1 PPI mod | LMPTP inh | STEP block | Scp-1 inhibitor | DNMT1 block | Rpn11 block
CC1(C)CC(N2CCN(Cc3ccccc3)CC2)=CC(=[N+]2CCCCC2)C1 | 1 | 2 | 1 | 106* | 1 | -2
CC(CCc1ccccc1)NC(=O)c1ccc(-n2cncn2)c([N+](=O)[O-])c1 (configuration not stated) | -32 | -7 | 1 | -8 | 1 | -2
COc1cccc(-n2c(SCC(=O)N3CCc4ccccc43)nnc2-c2c[nH]c3ccccc23)c1 | 4 | 1 | 5 | -4 | 27 | 3
C[N+]1(CC(O)COCC2COc3ccccc3O2)CCOCC1 (configuration not stated) | 1 | 0 | -3 | 106* | 3 | 4
Cc1c(Br)c([N+](=O)[O-])nn1CC(=O)NCCc1ccc(Cl)cc1 | 43* | 1 | 0 | 0 | -2 | -2
O=C(NCCc1ccccc1)c1ccc(NC(=O)C2CC2)cc1 | 2 | -2 | -2 | -4 | 2 | 6
O=S(=O)(NCC(O)COCc1ccco1)c1cccs1 (configuration not stated) | 2 | 0 | 2 | 65* | 8 | -3
CC1OC2CC(=O)OC2C2=C1C(=O)c1c(O)cccc1C2=O (configuration not stated) | 3 | 18 | 9 | nt | 75* | -45
O=C(CCc1nnc(CCc2c[nH]c3ccccc23)o1)NC1CCC1 | -2 | -2 | 2 | -7 | -1 | -2
Nc1c(/C=C2/C=CC(=O)C(O)=C2)c(=O)nc2sc(CC(=O)N3CCCCC3)nn12 | 45* | 65* | 13 | 72* | 81* | nt
COc1cccc(-c2nc(C(=O)NCC3CCCO3)cc3c2[nH]c2ccccc23)c1 (configuration not stated) | 2 | 3 | -1 | -4 | -27 | -8
Cc1ccc(C(C)C)c(OCC(=O)OCC(=O)c2c(N)n(C)c(=O)n(C)c2=O)c1 | 1 | 0 | 2 | -3 | 3 | -3
COc1ccc(C(=O)Nc2nc3ccc(OC)cc3s2)cc1 | -1 | 1 | -3 | 4 | -2 | 16
CCCCN(C(=O)c1cc(S(=O)(=O)N2CCCCCC2)ccc1OC)c1ccccc1 | 60* | 2 | 3 | -7 | -2 | 9
CCN1CCN(CCCNC(=O)c2ccc3c(Cl)c4c(nc3c2)CCCC4)CC1 | -19 | -4 | 4 | 9 | 1 | -12
O=C(N/C=C/c1ccco1)OCc1ccccc1 | 0 | 2 | 2 | 4 | -5 | 36*
